{"data": "Measured values pooled from the literature", "target": "Serine/threonine-protein kinase Sgk1 (SGK1, Homo sapiens, UniProt O00141)", "Residues used in one study (O00141 1-431)": "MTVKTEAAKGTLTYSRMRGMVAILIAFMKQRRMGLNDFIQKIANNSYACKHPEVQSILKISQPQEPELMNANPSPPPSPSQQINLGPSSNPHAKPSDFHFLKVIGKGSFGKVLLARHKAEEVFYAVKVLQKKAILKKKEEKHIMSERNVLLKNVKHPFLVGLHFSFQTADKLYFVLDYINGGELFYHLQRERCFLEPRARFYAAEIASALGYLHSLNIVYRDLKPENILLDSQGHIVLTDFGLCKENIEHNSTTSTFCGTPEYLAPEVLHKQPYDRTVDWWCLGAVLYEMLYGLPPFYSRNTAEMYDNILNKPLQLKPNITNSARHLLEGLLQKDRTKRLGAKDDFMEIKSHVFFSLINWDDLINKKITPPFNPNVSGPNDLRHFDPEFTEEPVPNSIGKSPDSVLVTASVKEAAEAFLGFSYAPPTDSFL"}
{"SMILES": "CN(c1nccc(-c2cnn3ncccc23)n1)C1CC1", "read-out": "binding", "tested at": "1 µM", "remaining binding [%]": 100}
{"SMILES": "O=C(NCCCN1CCOCC1)c1ccc(Nc2nccc(-c3cc4ccccc4s3)n2)cc1", "read-out": "binding", "method": "competition with immobilised ligand", "tested at": "1 µM", "remaining binding [%]": 8}
{"SMILES": "FC(F)(F)Oc1cccc(-c2cnc3ccc(-c4ccncc4)nn23)c1", "read-out": "binding", "method": "competition with immobilised ligand", "tested at": "5 µM", "remaining binding [%]": 75}
{"SMILES": "CN(C)c1ncc(F)c(-c2cnn3ncccc23)n1", "read-out": "binding", "tested at": "1 µM", "remaining binding [%]": 79}
{"SMILES": "Nc1ncc2c(n1)-c1c([nH]c3ccc(C#CC4CC4)cc13)CCCC2", "read-out": "binding", "method": "competition with immobilised ligand", "tested at": "1 µM", "remaining binding [%]": 88}
{"SMILES": "Cc1cnn2ncc(-c3ccnc(N(C)C)n3)c2c1", "read-out": "binding", "tested at": "1 µM", "remaining binding [%]": 73}
{"SMILES": "CCCCN(CCCC)C(=O)CN1C[C@@H](c2cc(OC)c3c(c2)OCO3)[C@H](C(=O)O)[C@H]1CC(C)(C)CCC", "read-out": "cell-free assay", "method": "competition with immobilised ligand", "tested at": "1 µM", "remaining binding [%]": 77.6}
{"SMILES": "C[C@@H]1CCN(c2nccc(-c3cnn4ncccc34)n2)C1", "read-out": "binding", "tested at": "1 µM", "remaining binding [%]": 58}
{"SMILES": "CNCc1ccccc1-c1csc([C@H](C)Nc2nc(C)nc3cc(OC)c(OC)cc23)c1", "read-out": "cell-free assay", "method": "competition with immobilised ligand", "tested at": "1 µM", "remaining binding [%]": 91}
{"SMILES": "c1cnn2ncc(-c3ccnc(N4CCC45COC5)n3)c2c1", "read-out": "binding", "tested at": "1 µM", "remaining binding [%]": 55}
{"SMILES": "O=C(Nc1c[nH]nc1C(=O)NC1CCNCC1)c1cc(F)cc(F)c1", "read-out": "binding", "method": "competition with immobilised ligand", "tested at": "1 µM", "remaining binding [%]": 100}
{"SMILES": "C=CC(=O)N1CCC(C(=O)NCC(=O)N2CCN(c3nc(-c4cnc(N)nc4C(F)F)nc(N4CCOCC4)n3)CC2)CC1", "read-out": "binding", "method": "competition with immobilised ligand", "tested at": "1 µM", "remaining binding [%]": 85}
{"SMILES": "O=C(c1ccc(Nc2nccc(-c3cc4ccccc4s3)n2)cc1)N1CCC(N2CCCC2)CC1", "read-out": "binding", "method": "competition with immobilised ligand", "tested at": "1 µM", "remaining binding [%]": 1.1}
{"SMILES": "CS(=O)(=O)c1cc(C2(NC(=O)c3cncc4c3cnn4-c3ccc(F)cc3)CC2)ccn1", "read-out": "cell-free assay", "method": "competition with immobilised ligand", "tested at": "1 µM", "remaining binding [%]": 97}
{"SMILES": "CNC(=O)[C@@H]1CC[C@@H](n2c(-c3ccc4cnccc4c3)nc3ccc(C(=O)NCc4cccc(C(N)=O)c4)cc32)C1", "read-out": "binding", "method": "competition with immobilised ligand", "tested at": "1 µM", "remaining binding [%]": 94}
{"SMILES": "CN(C)c1nccc(-c2cnn3ncccc23)n1", "read-out": "binding", "tested at": "1 µM", "remaining binding [%]": 69}
{"SMILES": "Cc1cc(NC(=O)c2cccc(S(F)(F)(F)(F)F)c2)cc(-n2ccn3nc(-c4cccnc4)cc23)c1", "read-out": "cell-free assay", "method": "competition with immobilised ligand", "tested at": "1 µM", "remaining binding [%]": 81.3}
{"SMILES": "O=C(c1ccc(Nc2ncc(Cl)c(-c3ccc(Cl)s3)n2)cc1)N1CCC(N2CCCC2)CC1", "read-out": "binding", "method": "competition with immobilised ligand", "tested at": "1 µM", "remaining binding [%]": 0.1}
{"SMILES": "O=C(N[C@H]1CCCCC/C=C\\C2C[C@@]2(C(=O)O)NC(=O)[C@@H]2C[C@@H](Oc3ccncc3)CN2C1=O)OC1CCCC1 (stereo partly shown)", "read-out": "binding", "method": "competition with immobilised ligand", "tested at": "1 µM", "remaining binding [%]": 100}
{"SMILES": "COc1cnc(Nc2cccc(S(N)(=O)=O)c2)nc1N1CCN(c2ccccc2)CC1", "read-out": "binding", "method": "competition with immobilised ligand", "tested at": "1 µM", "remaining binding [%]": 76}
{"SMILES": "CN(C)C(=O)Cn1cc(-c2nc([C@@](C)(c3ccc(-c4cnc(N)nc4)cc3)C3CC3)no2)cn1", "read-out": "cell-free assay", "method": "competition with immobilised ligand", "tested at": "1 µM", "remaining binding [%]": 91}
{"SMILES": "N[C@H]1CCN(c2nccc(-c3cnn4ncccc34)n2)C1", "read-out": "binding", "tested at": "1 µM", "remaining binding [%]": 91}
